Columns and labels:
Conditions in all cases: stereoisomer not certain
OR4K17 (Homo sapiens) = OR4K17 (Homo sapiens) (UniProt Q8NGC6)
Outline: (§1)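 Assay methods differ from source to source, frequently being transient luciferase assays in mammalian cell lines. For each receptor–molecule pair, the label responsive (active) applies when the original authors judged the measured signal statistically different from baseline, and non-responsive (inactive) applies otherwise.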

OR4K2 (Homo sapiens) = OR4K2 (Homo sapiens) (UniProt Q8NGD2)
OR4K2 (Homo sapiens), sequence (Q8NGD2 whole entry): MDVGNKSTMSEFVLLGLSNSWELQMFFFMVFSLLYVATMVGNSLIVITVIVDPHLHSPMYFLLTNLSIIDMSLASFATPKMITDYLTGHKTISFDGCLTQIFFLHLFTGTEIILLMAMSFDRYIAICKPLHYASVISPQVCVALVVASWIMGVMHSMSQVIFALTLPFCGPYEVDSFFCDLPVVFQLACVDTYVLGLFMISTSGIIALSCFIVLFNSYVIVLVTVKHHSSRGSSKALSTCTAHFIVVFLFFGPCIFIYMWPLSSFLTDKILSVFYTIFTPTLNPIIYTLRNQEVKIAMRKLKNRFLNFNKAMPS
Outline: as §1

OR4K3 (Homo sapiens) = OR4K3 (Homo sapiens) (UniProt Q96R72)
OR4K3 (Homo sapiens), sequence (Q96R72 whole entry): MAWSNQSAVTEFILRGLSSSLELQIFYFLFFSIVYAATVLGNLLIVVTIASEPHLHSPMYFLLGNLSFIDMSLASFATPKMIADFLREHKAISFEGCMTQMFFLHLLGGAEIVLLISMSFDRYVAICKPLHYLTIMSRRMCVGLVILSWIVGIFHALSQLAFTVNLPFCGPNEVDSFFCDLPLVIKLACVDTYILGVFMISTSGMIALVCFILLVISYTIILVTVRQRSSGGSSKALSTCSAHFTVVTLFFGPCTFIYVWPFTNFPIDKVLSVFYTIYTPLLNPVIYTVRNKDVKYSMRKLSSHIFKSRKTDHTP
Outline: as §1

OR4K5 (Homo sapiens) = OR4K5 (Homo sapiens) (UniProt Q8NGD3)
OR4K5 (Homo sapiens), sequence (Q8NGD3 whole entry): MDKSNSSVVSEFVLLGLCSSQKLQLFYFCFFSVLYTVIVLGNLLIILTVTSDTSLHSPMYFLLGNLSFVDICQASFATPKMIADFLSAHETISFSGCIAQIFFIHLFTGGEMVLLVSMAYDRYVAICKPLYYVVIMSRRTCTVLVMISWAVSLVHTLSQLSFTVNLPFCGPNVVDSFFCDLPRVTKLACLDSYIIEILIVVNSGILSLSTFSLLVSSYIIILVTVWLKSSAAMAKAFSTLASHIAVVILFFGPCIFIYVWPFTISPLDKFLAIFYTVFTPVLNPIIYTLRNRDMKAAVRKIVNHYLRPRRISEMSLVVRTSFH
Outline: as §1

OR4L1 (Homo sapiens) = OR4L1 (Homo sapiens) (UniProt Q8NH43)
OR4L1 (Homo sapiens), sequence (Q8NH43 whole entry): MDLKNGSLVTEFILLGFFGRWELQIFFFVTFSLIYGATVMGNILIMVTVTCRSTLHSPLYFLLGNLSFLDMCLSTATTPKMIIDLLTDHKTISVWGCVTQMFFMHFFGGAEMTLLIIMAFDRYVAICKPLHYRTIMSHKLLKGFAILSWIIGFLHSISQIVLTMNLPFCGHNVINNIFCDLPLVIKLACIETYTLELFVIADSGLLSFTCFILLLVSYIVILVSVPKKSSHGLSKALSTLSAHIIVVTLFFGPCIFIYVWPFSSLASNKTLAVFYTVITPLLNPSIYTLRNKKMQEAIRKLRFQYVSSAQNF
Outline: as §1

OR4M1 (Homo sapiens) = OR4M1 (Homo sapiens) (UniProt Q8NGD0)
OR4M1 (Homo sapiens), sequence (Q8NGD0 whole entry): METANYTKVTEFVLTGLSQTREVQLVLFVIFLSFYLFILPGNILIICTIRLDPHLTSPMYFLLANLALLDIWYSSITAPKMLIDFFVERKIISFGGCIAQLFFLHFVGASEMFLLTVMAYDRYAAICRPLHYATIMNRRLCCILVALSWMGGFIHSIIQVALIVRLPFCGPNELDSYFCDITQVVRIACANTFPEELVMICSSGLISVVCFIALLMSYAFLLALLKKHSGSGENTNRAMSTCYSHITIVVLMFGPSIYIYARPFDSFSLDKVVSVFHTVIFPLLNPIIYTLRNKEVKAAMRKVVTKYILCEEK
Outline: as §1

OR4M2 (Homo sapiens) = OR4M2 (Homo sapiens) (UniProt Q8NGB6)
OR4M2 (Homo sapiens), sequence (Q8NGB6 whole entry): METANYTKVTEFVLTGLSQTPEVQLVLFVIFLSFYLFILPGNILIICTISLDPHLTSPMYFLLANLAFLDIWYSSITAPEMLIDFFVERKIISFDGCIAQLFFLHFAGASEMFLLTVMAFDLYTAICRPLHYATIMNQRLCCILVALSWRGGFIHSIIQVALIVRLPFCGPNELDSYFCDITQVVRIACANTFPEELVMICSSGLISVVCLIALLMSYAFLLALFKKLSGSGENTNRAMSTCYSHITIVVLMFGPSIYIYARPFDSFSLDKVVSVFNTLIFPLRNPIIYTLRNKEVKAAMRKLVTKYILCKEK
Outline: as §1

OR4M2B (Homo sapiens) = OR4M2B (Homo sapiens) (UniProt A0A0X1KG70)
OR4M2B (Homo sapiens), sequence (A0A0X1KG70 whole entry): as the sequence (Q8NGB6 whole entry) above, with G96E, F225L, M239V, R284H counted along it
Outline: as §1

OR4N2 (Homo sapiens) = OR4N2 (Homo sapiens) (UniProt Q8NGD1)
OR4N2 (Homo sapiens), sequence (Q8NGD1 whole entry): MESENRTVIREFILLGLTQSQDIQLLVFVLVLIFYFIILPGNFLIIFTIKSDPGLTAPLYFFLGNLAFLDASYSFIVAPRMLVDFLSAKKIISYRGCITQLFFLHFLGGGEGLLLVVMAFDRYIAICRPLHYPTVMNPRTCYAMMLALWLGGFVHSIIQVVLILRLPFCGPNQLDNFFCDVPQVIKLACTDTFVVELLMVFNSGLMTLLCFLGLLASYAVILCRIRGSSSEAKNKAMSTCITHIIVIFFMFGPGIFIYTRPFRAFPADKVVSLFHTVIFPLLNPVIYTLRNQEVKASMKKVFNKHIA
Outline: as §1

OR4N4 (Homo sapiens) = OR4N4 (Homo sapiens) (UniProt Q8N0Y3)
OR4N4 (Homo sapiens), sequence (Q8N0Y3 whole entry): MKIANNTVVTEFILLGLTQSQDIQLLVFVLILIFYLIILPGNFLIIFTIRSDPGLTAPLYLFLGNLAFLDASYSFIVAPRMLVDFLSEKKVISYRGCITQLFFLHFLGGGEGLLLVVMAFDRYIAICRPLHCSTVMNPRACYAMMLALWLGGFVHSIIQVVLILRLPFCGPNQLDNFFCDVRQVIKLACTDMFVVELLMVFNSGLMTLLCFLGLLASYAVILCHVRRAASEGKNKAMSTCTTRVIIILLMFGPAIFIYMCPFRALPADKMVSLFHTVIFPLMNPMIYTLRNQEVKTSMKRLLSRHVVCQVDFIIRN
Outline: as §1

OR4N4C (Homo sapiens) = OR4N4C (Homo sapiens) (UniProt A0A096LPK9)
OR4N4C (Homo sapiens), sequence (A0A096LPK9 whole entry): as the sequence (Q8N0Y3 whole entry) above, with M259I counted along it
Outline: as §1

OR4N5 (Homo sapiens) = OR4N5 (Homo sapiens) (UniProt Q8IXE1)
OR4N5 (Homo sapiens), sequence (Q8IXE1 whole entry): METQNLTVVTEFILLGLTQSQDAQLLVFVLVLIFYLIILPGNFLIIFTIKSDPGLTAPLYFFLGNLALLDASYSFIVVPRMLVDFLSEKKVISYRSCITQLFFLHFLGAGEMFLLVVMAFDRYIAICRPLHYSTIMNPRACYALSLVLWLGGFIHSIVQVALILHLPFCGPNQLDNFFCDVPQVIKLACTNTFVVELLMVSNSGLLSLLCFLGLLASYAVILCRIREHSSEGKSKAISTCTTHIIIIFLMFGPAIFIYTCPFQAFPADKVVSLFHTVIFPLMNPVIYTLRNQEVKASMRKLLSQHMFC
Outline: as §1

OR4K2 = tested on: OR4K2
OR4K2, sequence (as listed by the source): as the sequence (Q8NGD2 whole entry) above, with N307I counted along it
Outline: as §1

OR4KF = tested on: OR4KF
OR4KF, sequence (as listed by the source): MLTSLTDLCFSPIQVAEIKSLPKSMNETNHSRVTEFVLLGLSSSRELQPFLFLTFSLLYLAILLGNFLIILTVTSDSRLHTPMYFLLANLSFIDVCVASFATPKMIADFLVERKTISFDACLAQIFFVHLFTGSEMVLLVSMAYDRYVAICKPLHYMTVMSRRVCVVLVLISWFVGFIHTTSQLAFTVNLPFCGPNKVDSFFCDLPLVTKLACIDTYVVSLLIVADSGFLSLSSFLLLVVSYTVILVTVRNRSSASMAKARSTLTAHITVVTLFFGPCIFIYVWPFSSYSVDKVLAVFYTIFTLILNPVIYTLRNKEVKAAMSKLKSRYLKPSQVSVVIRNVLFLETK
Outline: as §1

OR4KH = tested on: OR4KH
OR4KH, sequence (as listed by the source): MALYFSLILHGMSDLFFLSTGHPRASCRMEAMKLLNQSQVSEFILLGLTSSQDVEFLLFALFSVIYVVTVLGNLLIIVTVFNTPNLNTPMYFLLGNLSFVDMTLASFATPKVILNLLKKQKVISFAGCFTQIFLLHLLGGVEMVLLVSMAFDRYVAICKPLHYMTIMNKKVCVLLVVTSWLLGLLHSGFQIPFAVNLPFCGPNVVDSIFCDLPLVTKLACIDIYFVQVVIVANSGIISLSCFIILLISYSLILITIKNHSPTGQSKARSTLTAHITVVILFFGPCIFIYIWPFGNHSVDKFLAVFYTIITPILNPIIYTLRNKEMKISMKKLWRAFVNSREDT
Outline: as §1

OR4L1 = tested on: OR4L1
OR4L1, sequence (as listed by the source): as the sequence (Q8NH43 whole entry) above, with R52S counted along it
Outline: as §1

OR4M1 H277N V279L L284H = tested on: OR4M1 H277N V279L L284H
Outline: as §1

OR4N2 A57V I76T = tested on: OR4N2 A57V I76T
Outline: as §1

OR4N2 R260C F279L R290H = tested on: OR4N2 R260C F279L R290H
Outline: as §1

OR4N2 = tested on: OR4N2
OR4N2, sequence (as listed by the source): as the sequence (Q8NGD1 whole entry) above, with I76T counted along it
Outline: as §1

Measured: odorant receptor agonist call

OR4K17 (Homo sapiens), sequence (Q8NGC6 as listed by the source): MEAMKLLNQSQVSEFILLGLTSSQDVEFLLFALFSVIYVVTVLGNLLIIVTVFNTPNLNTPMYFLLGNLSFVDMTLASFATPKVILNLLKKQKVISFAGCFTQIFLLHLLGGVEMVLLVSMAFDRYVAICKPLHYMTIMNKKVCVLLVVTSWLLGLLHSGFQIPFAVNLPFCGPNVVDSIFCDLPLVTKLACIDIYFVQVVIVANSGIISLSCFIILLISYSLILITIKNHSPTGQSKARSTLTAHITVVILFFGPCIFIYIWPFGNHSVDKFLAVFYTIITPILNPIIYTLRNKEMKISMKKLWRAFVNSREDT

Cc1c([N+](=O)[O-])c(C)c([N+](=O)[O-])c(C(C)(C)C)c1[N+](=O)[O-]
inactive: OR4K17 (Homo sapiens) | OR4K2 (Homo sapiens) | OR4K3 (Homo sapiens) | OR4K5 (Homo sapiens) | OR4L1 (Homo sapiens) | OR4M1 (Homo sapiens) | OR4M2 (Homo sapiens) | OR4M2B (Homo sapiens) | OR4N2 (Homo sapiens) | OR4N4 (Homo sapiens) | OR4N4C (Homo sapiens) | OR4N5 (Homo sapiens)

C=CCOC(=O)Cc1ccccc1
inactive: OR4K2 (Homo sapiens) | OR4K2 | OR4K5 (Homo sapiens) | OR4KF | OR4KH | OR4L1 (Homo sapiens) | OR4L1 | OR4M1 (Homo sapiens) | OR4M1 H277N V279L L284H | OR4M2 (Homo sapiens) | OR4N2 (Homo sapiens) | OR4N2 A57V I76T | OR4N2 R260C F279L R290H | OR4N2 | OR4N4 (Homo sapiens) | OR4N5 (Homo sapiens)

From the M2OR odorant receptor database
